HIV Env fusion: inhibitors of HIV-1 Env-driven cell-cell fusion, primary screen, HeLa-JRFL effector, CEM21 target cells, luciferase. inhibition, % at 12.3 µM. 1.1% of 360,000 active;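 active = mean replicate inhibition score of at least 50 and every replicate individually at or above 50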;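 also: 0% = plate neutral controls and 100% = maraviroc near 300 nM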
PGC1a acetyl inh: inhibitors of PGC1a acetylation signal, primary screen, cell-based, U2OS, AlphaScreen, inhibitor mode; AlphaScreen anti-acetyl-lysine; with virally co-expressed GCN5 acetyltransferase; inhibition, % at 15.6 µM; 0.17% of 350,000 active; AID 651687, 2012;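 active = every replicate shows inhibition of at least 40%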;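 also: 0% = neutral control wells and 100% = positive control wells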
FGF22 binding: binders of human FGF22 protein, primary screen, FGF22 synaptogenesis inhibitor project, biophysical, thermal shift, single point | recombinant FGF22 thermal shift, SYPRO orange fluorescence; percent of sucrose octasulfate shift, DMSO zero | 1.5% of 340,000 active | activity (Tm shift, normalised), % at 9.99 µM | Fibroblast growth factor 22 (Homo sapiens), Q9HCT0;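 active = mean Tm shift, scaled 0 neutral to 100 positive control, at about 1.3% or above, every replicate too, limit read from the data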
Target sequence (Q9HCT0 whole entry, looked up): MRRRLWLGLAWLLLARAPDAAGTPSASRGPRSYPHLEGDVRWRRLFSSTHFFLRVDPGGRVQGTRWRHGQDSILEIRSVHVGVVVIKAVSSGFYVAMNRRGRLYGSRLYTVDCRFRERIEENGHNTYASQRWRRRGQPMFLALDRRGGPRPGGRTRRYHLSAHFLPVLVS
Ecoli rRNA inh: reduced GFP signal of wild-type E. coli, primary screen, bacterial rRNA inhibitor project, GFP/RFP fluorescence, OD600, single point. E. coli WT GFP vs humanized-ribosome RFP mutants, 24 h; active compounds read low; DMSO median 0, no signal -100. GFP signal change (wild-type ribosome), % (concentration not given with the values). 1.6% of 350,000 active;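 active = significant combined selectivity score with lowered wild-type GFP, culture density cut under 30%, mutant RFP and density less affected; inactive = any of these conditions unmet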
ERAP1 inh: human ERAP1 aminopeptidase inhibitors, primary screen, biochemical, single point, plate reader. inhibition, % at 10.7 µM. 0.15% of 340,000 active. recombinant ERAP1, Leu-AMC fluorescence, 60 min. AID 652197, 2013. Endoplasmic reticulum aminopeptidase 1 (Homo sapiens), Q9NZ08;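 active = mean replicate inhibition of at least 30%, or all replicates individually reaching that 30% level; inactive = mean below 30% and not every replicate reaching it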;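 also: 0% = neutral control wells and 100% = L-leucinethiol positive control wells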
Cneo AK release: Cryptococcus neoformans cell lysis inducers, primary screen, AK release luminescence, single concentration; C. neoformans lysis, adenylate kinase release luminescence, 4 h; normalised: neutral wells 0, clomiphene wells 100; lysis activity, % at 15 µM; 0.2% of 360,000 active; AID 651654, 2012;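 active = mean lysis activity across replicates of at least 80%, whatever share of replicates individually reach that level; inactive = mean lysis activity below 80%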
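Test system: log-phase Cryptococcus neoformans yeast cells; Quantity: yeast cell density of 5 × 10^6 cells/mL; Buffer or medium: YPD; Doses: single compound concentration per well; Timing: 4 h at 37 °C static, read 1 h later; Measured by: AK luminescence; Read-out basis: lysis from increased AK signal; Control set: Clomiphene as positive control.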
* marks the source's active call; other numbers are inactive results; x = no result given; ! = not confirmed by another sample; [ ] = dose if it differs, or a comment. Rows were chosen to be rich in hits. Some 3.5% of all compounds tested hit in one or more screens of this group.

SMILES	HIV Env fusion	PGC1a acetyl inh	FGF22 binding	Ecoli rRNA inh	ERAP1 inh	Cneo AK release
O=C(COC(=O)CCc1ccccc1)NC1CCS(=O)(=O)C1 (stereo unspecified)	27	9	0	7	-1	3
CCOC(=O)c1ccc(NC(=O)CSc2nc3sc(C(=O)O)c(C)c3c(=O)[nH]2)cc1	10	-5	43*	7	-26	x
O=[N+]([O-])c1ccc(N/N=C/c2ccccc2O)cc1	-106	x	0	-19*	-2	-2
CSc1ccccc1OCc1cc(C(=O)N[C@H]2CCCCNC2=O)no1	-42	x	0	-19*	-1	0
COC(=O)C[C@@H]1C=C[C@H](NC(=O)c2cnccn2)[C@@H](CO)O1	-7	x	0	12	x	x
COc1c(NC(C)=O)c2ccccc2c2ccccc12	8	-1	1	3	x	2
Cc1ccc(CS(=O)(=O)CCC(=O)NCCc2ccccc2)cc1	15	6	0	6	0	6
C[C@@H]1CN([C@H](C)CO)C(=O)c2cc(NS(=O)(=O)c3ccccc3)ccc2O[C@@H](C)CCCCO[C@@H]1CN(C)Cc1ccc(Cl)c(Cl)c1	69*![16.7 µM]	-11	1	2	-3	-2
O=C(/C=C/Nc1ccccc1C(F)(F)F)c1ccco1	-140	11	42	-22*	-1	5
C[C@H]1CN([C@@H](C)CO)S(=O)(=O)c2ccc(-c3ccccc3)cc2O[C@H]1CN(C)Cc1ccccc1	55*[16.7 µM]	-6	x	-27	x	x
O=C(C[C@H]1CC[C@@H](NC(=O)Nc2ccccc2F)[C@@H](CO)O1)NCc1ccccc1	18[16.7 µM]	6	0	-4	-2	-1
CCOc1ccc(S(=O)(=O)NCCC(=O)OCC(=O)NC(=O)c2cccn2C)cc1	-4	-2	44*	-1	3	5
Cc1ccc(-c2nc3cc(C)c(Br)c(C)n3c2Cc2cccc(F)c2)cc1	-20	-7	0	10	-6	5
O=C(NCC1CCCO1)c1ccc(C(=O)NCC2CCCO2)cc1 (stereo unspecified)	x	-6	x	x	x	x
CN(CC(=O)Nc1ccccc1C(F)(F)F)C(=O)CCc1nc2sc3c(c2c(=O)[nH]1)CCCC3	-2	4	0	11	-4	-2
CCCC(=O)Nc1ccc2c(c1)OC[C@@H](C)N(CC1CCCC1)C[C@@H](C)[C@H](OC)CN(C)C2=O	x	-4	0	0	-4	x
COc1cccc(/C=N/NC(=O)CC2C(=O)NN=C2C)c1O (stereo unspecified)	70*	5	x	x	x	0
Cc1ccc(C)c(OCC(=O)Nc2nonc2NC(=O)COc2cc(C)ccc2C)c1	68*	-5	x	x	x	6
Cc1cc2c(c(SCC(=O)N(C)c3ccccc3)n1)C(=O)OC2	16	2	x	x	x	-1
CCN(c1ccccc1)S(=O)(=O)c1ccc(NC(=O)c2nc(S(C)(=O)=O)ncc2Cl)cc1	x	x	x	x	x	3
CCCCn1c(N)c(N(CCC(C)C)C(=O)c2sc3nc4n(c(=O)c3c2C)CCC4)c(=O)[nH]c1=O	-272	x	0	15	1	-1
COc1ccc(/C=C(\C#N)C(=O)OCC(=O)NCc2ccco2)cc1	x	-3	0	-1	1	-2
COc1cccc(C(=O)Nn2cnnc2)c1OC	14	75*	0	5	6	1
CCOc1ccc(/C=N/NC(=O)c2nnn(-c3nonc3N)c2-c2ccc(OCC)cc2)cc1	22	-1	1	9	0	0
O=C(COC(=O)c1nc(Cl)ccc1Cl)NNC(=O)c1ccccc1	6	6	x	8	0	0
SMILES	HIV Env fusion	PGC1a acetyl inh	FGF22 binding	Ecoli rRNA inh	ERAP1 inh	Cneo AK release
CCNC(=O)C[C@@H]1CC[C@@H]2[C@@H](COc3ccc(NC(=O)Cc4cccs4)cc3C(=O)N2C)O1	75*[16.7 µM]	7	0	3	0	-2
CCC(=O)N1[C@@H]2Cn3c(ccc(/C=C/c4ccccc4)c3=O)[C@H]1[C@@H](C(=O)N1CCOCC1)[C@@H]2CO	x	x	0	-1	2	-4
COc1ccc(NC(=O)NNS(=O)(=O)c2cc(C)ccc2C)cc1OC	-8	x	0	6	-5	0
CO[C@H]1CN(C)C(=O)c2cc(NC(=O)c3ccc4c(c3)OCO4)ccc2OC[C@@H](C)N(CC2CC2)C[C@H]1C	15[16.7 µM]	5	-1	1	0	90*
CN1CCN(C(=O)/C=C/c2cccc(Cl)c2)CC1	9	x	0	6	0	3
CC(C)c1ccc(NC(=O)c2n[nH]c(=O)c3ccccc23)cc1	-41	108*	0	4	-1	x
Cc1ccc(COC[C@H](CC(C)C)N2CCN(C(=O)c3cccc(C(F)(F)F)c3)CCC2=O)cc1	2	x	0	-4	5	x
COc1cc(OC)c(-c2nc3c[n+](CC(=O)c4ccccc4)ccc3n2C)cc1OC	x	1	x	x	x	0
CC(C)c1cc(CNC(=O)CCc2nnc(CCCc3ccccc3)o2)on1	-25	x	43*	7	-2	x
O=[N+]([O-])c1ccccc1S(=O)(=O)N/C(=N/S(=O)(=O)c1ccccc1)c1ccccc1	x	5	43*	-4	0	1
CC(C)Oc1ccc(OCCn2c(=S)[nH]c3c(N)ncnc32)cc1	0	x	0	-31	3	x
CCCCN(CCCC)Cc1ccc(C(=O)NN)o1	3	-8	44*	19	0	-1
CNC[C@H]1OCCCC[C@H](C)Oc2ccc(NC(=O)CCCN(C)C)cc2C(=O)N([C@H](C)CO)C[C@@H]1C	4	5	0	5	5	107*!
COc1cc(CN2CCC(C(=O)NCC(C)(C)CN(C)C)CC2)ccc1OCc1ccccc1	16	-16	0	18	0	1
N#CC1=C(N)SC(N)=C(C#N)C1C1C=CCCC1 (stereo unspecified)	37	x	x	x	x	-2
Cc1ccc(C)c(OCC(O)CN2CCC(Cc3ccccc3)CC2)c1 (stereo unspecified)	55*	-9	0	-37	2	-5
CC(=O)Nc1cccc(C(=O)OCC(=O)c2ccccc2Cl)c1	-73	1	0	-24*	-1	x
COc1ccccc1CNC(=O)C[C@@H]1CC[C@@H]2[C@H](COC[C@@H](O)CN2Cc2ccccc2)O1	x	-9	0	-4	-1	109*
COc1ccc(C2OC(=O)CC2C(=O)NCc2ccc(F)cc2)cc1OC (stereo unspecified)	-21	x	0	11	-3	1

Compound activity as filed in PubChem BioAssay.
